Activity calls are given as the source filed them. The rule behind the calls is not given here.
Key:
Mus musculus [1] = test: Anticonvulsant activity in Swiss Albino mouse at 300 mg/kg, ip after 0.5 hr by scPTZ test; type: functional, organism-based; design: dose 300 mg/kg
In short: (§1)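 Mice (Swiss, 20-25 g) given i.p. doses of 30, 100 and 300 mg/kg under ADD program protocols, three per group, examined at 0.5 and 4 h in MES, scPTZ, scSTY or scPIC seizure tests. Value is the minimum dose protecting half or more of the mice.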

Rattus norvegicus [2] = species: Rattus norvegicus; test: Anti-dynamic allodynic effect in Sprague-Dawley rat CCI model assessed as latency to paw withdrawal after 2 hr; type: functional
In short: (§2)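 Rats with sciatic nerve chronic constriction injury (pentobarbital 65 mg/kg i.p. anaesthesia), baseline and day 9 testing, then drug per randomization table. After 10 min acclimatization, affected plantar surface stroked mildly with a cotton-bud; paw lift recorded. n = 4; retested 0.5-2.5 h post-dose.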

Rattus norvegicus [3] = test: Anti-dynamic allodynia effect in Sprague-Dawley rat SNL model assessed as latency to paw withdrawal 100 mg/kg, ip after 1.5 hrs; type: functional; details: route intraperitoneal
In short: (§3)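 Left L5 spinal nerve ligation rats, tested preoperatively and 9 days postoperatively, then given 100 mg/kg i.p. (vehicle 30% v/v PEG 400 in water). After 10 min acclimatization, plantar surface of affected paw stroked mildly with a cotton-bud; paw lift response recorded. n = 4; retested 0.5-2.5 h post-dose.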

Mus musculus [4] = test: Anticonvulsant activity in Swiss Albino mouse at 300 mg/kg, ip after 0.5 hr by scSTY test; type: functional, organism-based; design: dose 300 mg/kg; in short: as §1
Mus musculus [5] = test: Anticonvulsant activity in Swiss Albino mouse at 300 mg/kg, ip after 0.5 hr by MES test; type: functional, organism-based; design: dose 300 mg/kg; in short: as §1
Rattus norvegicus [6] = test: Effect on spontaneous pain in Sprague-Dawley rat SNL model assessed as duration of paw withdrawal at 100 mg/kg, ip after 2 hrs; type: functional; details: route intraperitoneal
In short: (§4)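 Rats underwent left L5 spinal nerve ligation (Kim and Chung) under i.p. pentobarbital (65 mg/kg). Spontaneous pain is recorded for 5 min after 10 min acclimatization, as cumulative duration the ipsilateral paw is lifted, excluding locomotor lifts. Dosing is 100 mg/kg i.p. in 30% v/v PEG 400/water, with testing at 0.5–2.5 h. Four rats, mean ± SEM versus predrug, one-way ANOVA with Bonferroni.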

Mus musculus [7] = test: Neurotoxicity in Swiss Albino mouse at 300 mg/kg, ip after 0.5 hr by rotarod test; type: functional, organism-based; design: dose 300 mg/kg
In short: (§5)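 Swiss mice (20-25 g) are trained on an accelerating rotorod (10 rpm, 3.2 cm rod), then injected i.p. at 30, 100 or 300 mg/kg, with three per group. Neurotoxicity means failure to keep equilibrium for at least 1 min in each of three trials, checked at 0.5 and 4 h. The value reported is the minimum dose affecting half or more of the mice.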

Rattus norvegicus [8] = test: Effect on spontaneous pain in Sprague-Dawley rat SNL model assessed as duration of paw withdrawal at 100 mg/kg, ip after 2.5 hrs; type: functional; details: route intraperitoneal; in short: as §4
Mus musculus [9] = test: Analgesic activity in Swiss Albino mouse assessed as number of acetic acid-induced writhing per 30 min after 100 mg/kg, ip; type: functional
In short: (§6)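 Mice in groups of six dosed i.p. at 100 mg/kg, controls receiving 30% v/v PEG 400 in water. Writhing induced by i.p. 0.1 mL of 3% v/v acetic acid 1 h after drug. Writhes (abdominal stretch with at least one hind limb extended) counted over 30 min; % inhibition calculated. Mean ± SEM, Student's t test.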

Mus musculus [10] = test: Anticonvulsant activity in Swiss Albino mouse at 300 mg/kg, ip after 4 hrs by scSTY test; type: functional, organism-based; design: dose 300 mg/kg; in short: as §1
Mus musculus [11] = test: Analgesic activity in Swiss Albino mouse assessed as inhibition of acetic acid-induced writhing responses at 100 mg/kg, ip; type: functional; in short: as §6
Rattus norvegicus [12] = species: Rattus norvegicus; test: Anti-dynamic allodynic effect in Sprague-Dawley rat CCI model assessed as latency to paw withdrawal after 1.5 hr; type: functional; in short: as §2
Rattus norvegicus [13] = test: Anti-dynamic allodynia effect in Sprague-Dawley rat SNL model assessed as latency to paw withdrawal 100 mg/kg, ip after 2.5 hrs; type: functional; details: route intraperitoneal; in short: as §3
Mus musculus [14] = test: Anticonvulsant activity in Swiss Albino mouse at 100 mg/kg, ip after 0.5 hr by scPIC test; type: functional, organism-based; design: dose 100 mg/kg; in short: as §1
Rattus norvegicus [15] = test: Antihyperalgesic effects in Sprague-Dawley rat SNL model assessed as duration of paw withdrawal at 100 mg/kg, ip after 2 hrs, ip; type: functional; details: route intraperitoneal
In short: (§7)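 L5 SNL rats (n = 4), dosed 100 mg/kg i.p. (vehicle 30% v/v PEG 400 in water). Pin-prick to midplantar ipsilateral left hindpaw; withdrawal duration, mean of three responses; ≥2 s defined abnormal. Mean ± SEM; one-way ANOVA with Bonferroni versus predrug.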

Rattus norvegicus [16] = test: Anti-dynamic allodynia effect in Sprague-Dawley rat SNL model assessed as latency to paw withdrawal 100 mg/kg, ip after 2 hrs; type: functional; details: route intraperitoneal; in short: as §3
Rattus norvegicus [17] = test: Antihyperalgesic effects in Sprague-Dawley rat CCI model assessed as duration of paw withdrawal at 100 mg/kg, ip after 1 hr; type: functional; details: route intraperitoneal
Rattus norvegicus [18] = test: Anti-dynamic allodynia effect in Sprague-Dawley rat SNL model assessed as latency to paw withdrawal 100 mg/kg, ip after 0.5 hr; type: functional; details: route intraperitoneal; in short: as §3
Rattus norvegicus [19] = test: Antihyperalgesic effects in Sprague-Dawley rat SNL model assessed as duration of paw withdrawal at 100 mg/kg, ip after 2.5 hrs, ip; type: functional; details: route intraperitoneal; in short: as §7
Rattus norvegicus [20] = test: Antihyperalgesic effects in Sprague-Dawley rat SNL model assessed as duration of paw withdrawal at 100 mg/kg, ip after 1 hr, ip; type: functional; details: route intraperitoneal; in short: as §7
Mus musculus [21] = test: Anticonvulsant activity in Swiss Albino mouse at 300 mg/kg, ip after 4 hrs by MES test; type: functional, organism-based; design: dose 300 mg/kg; in short: as §1
Rattus norvegicus [22] = test: Antihyperalgesic effects in Sprague-Dawley rat CCI model assessed as duration of paw withdrawal at 100 mg/kg, ip after 2.5 hrs; type: functional; details: route intraperitoneal
Rattus norvegicus [23] = test: Antihyperalgesic effects in Sprague-Dawley rat CCI model assessed as duration of paw withdrawal at 100 mg/kg, ip after 2 hrs; type: functional; details: route intraperitoneal
Rattus norvegicus [24] = test: Antihyperalgesic effects in Sprague-Dawley rat CCI model assessed as duration of paw withdrawal at 100 mg/kg, ip after 0.5 hr; type: functional; details: route intraperitoneal
Rattus norvegicus [25] = test: Effect on spontaneous pain in Sprague-Dawley rat SNL model assessed as duration of paw withdrawal at 100 mg/kg, ip after 0.5 hr; type: functional; details: route intraperitoneal; in short: as §4
Rattus norvegicus [26] = species: Rattus norvegicus; test: Anti-dynamic allodynic effect in Sprague-Dawley rat CCI model assessed as latency to paw withdrawal after 0.5 hr; type: functional; in short: as §2
Rattus norvegicus [27] = test: Antihyperalgesic effects in Sprague-Dawley rat CCI model assessed as duration of paw withdrawal at 100 mg/kg, ip after 1.5 hrs; type: functional; details: route intraperitoneal
Mus musculus [28] = test: Anticonvulsant activity in Swiss Albino mouse at 100 mg/kg, ip after 4 hrs by scPIC test; type: functional, organism-based; design: dose 100 mg/kg; in short: as §1
Rattus norvegicus [29] = species: Rattus norvegicus; test: Anti-dynamic allodynic effect in Sprague-Dawley rat CCI model assessed as latency to paw withdrawal after 1 hr; type: functional; in short: as §2
Rattus norvegicus [30] = test: Antihyperalgesic effects in Sprague-Dawley rat SNL model assessed as duration of paw withdrawal at 100 mg/kg, ip after 1.5 hrs, ip; type: functional; details: route intraperitoneal; in short: as §7
Rattus norvegicus [31] = test: Anti-dynamic allodynia effect in Sprague-Dawley rat SNL model assessed as latency to paw withdrawal 100 mg/kg, ip after 1 hr; type: functional; details: route intraperitoneal; in short: as §3
Mus musculus [32] = test: Neurotoxicity in Swiss Albino mouse at 300 mg/kg, ip after 4 hrs by rotarod test; type: functional, organism-based; design: dose 300 mg/kg; in short: as §5
Rattus norvegicus [33] = test: Effect on spontaneous pain in Sprague-Dawley rat SNL model assessed as duration of paw withdrawal at 100 mg/kg, ip after 1 hr; type: functional; details: route intraperitoneal; in short: as §4
Rattus norvegicus [34] = test: Antihyperalgesic effects in Sprague-Dawley rat SNL model assessed as duration of paw withdrawal at 100 mg/kg, ip after 0.5 hr, ip; type: functional; details: route intraperitoneal; in short: as §7
Rattus norvegicus [35] = species: Rattus norvegicus; test: Anti-dynamic allodynic effect in Sprague-Dawley rat CCI model assessed as latency to paw withdrawal after 2.5 hr; type: functional; in short: as §2
Rattus norvegicus [36] = test: Effect on spontaneous pain in Sprague-Dawley rat SNL model assessed as duration of paw withdrawal at 100 mg/kg, ip after 1.5 hrs; type: functional; details: route intraperitoneal; in short: as §4
Mus musculus [37] = test: Neurotoxicity in Swiss Albino mouse at 100 mg/kg, ip after 4 hrs by rotarod test; type: functional, organism-based; design: dose 100 mg/kg; in short: as §5
Mus musculus [38] = test: Anticonvulsant activity in Swiss Albino mouse at 300 mg/kg, ip after 0.5 hr by scPIC test; type: functional, organism-based; design: dose 300 mg/kg; in short: as §1
Mus musculus [39] = test: Neurotoxicity in Swiss Albino mouse at 100 mg/kg, ip after 0.5 hr by rotarod test; type: functional, organism-based; design: dose 100 mg/kg; in short: as §5
Mus musculus [40] = test: Anticonvulsant activity in Swiss Albino mouse at 30 mg/kg, ip after 0.5 hr by MES test; type: functional, organism-based; design: dose 30 mg/kg; in short: as §1
Mus musculus [41] = test: Anticonvulsant activity in Swiss Albino mouse at 300 mg/kg, ip after 4 hrs by scPIC test; type: functional, organism-based; design: dose 300 mg/kg; in short: as §1
Mus musculus [42] = test: Anticonvulsant activity in Swiss Albino mouse at 30 mg/kg, ip after 4 hrs by MES test; type: functional, organism-based; design: dose 30 mg/kg; in short: as §1

Structure (SMILES): O=C(O)CCCNC(=O)N/N=C/c1ccc(Cl)cc1
- Activity (Mus musculus [1]): inactive
- Activity (Rattus norvegicus [2]): 14.5 s
- Activity (Rattus norvegicus [3]): 11.3 s
- Activity (Mus musculus [4]): Active
- Activity (Mus musculus [5]): inactive
- Activity (Rattus norvegicus [6]): 11.2 s
- Activity (Mus musculus [7]): inactive
- Activity (Rattus norvegicus [8]): 15.9 s
- Activity (Mus musculus [9]; route intraperitoneal): 59.3
- Activity (Mus musculus [10]): Active
- inhibition in vivo at 100 mg/kg (Mus musculus [11]; route intraperitoneal): 68%
- Activity (Rattus norvegicus [12]): 1.1 s
- Activity (Rattus norvegicus [13]): 0.35 s
- Activity (Mus musculus [14]): Active
- Activity (Rattus norvegicus [15]): 5.6 s
- Activity (Rattus norvegicus [16]): 0.8 s
- Activity (Rattus norvegicus [17]): 7.8 s
- Activity (Rattus norvegicus [18]): 4.5 s
- Activity (Rattus norvegicus [19]): 17.9 s
- Activity (Rattus norvegicus [20]): 17.3 s
- Activity (Mus musculus [21]): inactive
- Activity (Rattus norvegicus [22]): 7.2 s
- Activity (Rattus norvegicus [23]): 4.2 s
- Activity (Rattus norvegicus [24]): 7.9 s
- Activity (Rattus norvegicus [25]): 33.1 s
- Activity (Rattus norvegicus [26]): 14.9 s
- Activity (Rattus norvegicus [27]): 4.4 s
- Activity (Mus musculus [28]): Active
- Activity (Rattus norvegicus [29]): 3.5 s
- Activity (Rattus norvegicus [30]): 12.3 s
- Activity (Rattus norvegicus [31]): 4.2 s
- Activity (Mus musculus [32]): inactive
- Activity (Rattus norvegicus [33]): 14 s
- Activity (Rattus norvegicus [34]): 24.6 s
- Activity (Rattus norvegicus [35]): 13 s
- Activity (Rattus norvegicus [36]): 12.7 s

Structure (SMILES): O=C1NC(=O)C(c2ccccc2)(c2ccccc2)N1
- Activity (Mus musculus [1]): inactive
- Activity (Mus musculus [4]): inactive
- Activity (Mus musculus [37]): Active
- Activity (Mus musculus [9]): inactive
- Activity (Mus musculus [38]): inactive
- Activity (Mus musculus [39]): Active
- Activity (Mus musculus [10]): inactive
- Activity (Mus musculus [11]): inactive
- Activity (Mus musculus [40]): Active
- Activity (Mus musculus [41]): inactive
- Activity (Mus musculus [42]): Active
